Active and inactive are the calls of the source. The rule behind the calls is not given here.
Columns and labels:
[1] = tested on: Raji; test: Antiproliferative activity against human Raji cells after 48 hrs by MTT assay; assay type: functional, cell-based
Method in brief: (§1)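 Cells seeded at 5000 per well and left overnight, then exposed to increasing concentrations (0-50 μM) for 48 h. […] HL-60/MX2 is a mitoxantrone-selected HL-60 derivative with reduced Topo IIα/β.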

[2] = Antiproliferative activity against human HL60/MX2 cells after 48 hrs by MTT assay; assay type: functional, cell-based; conditions: HL60/MX2, 48 h; method in brief: as §1
[3] = tested on: A549; test: Antiproliferative activity against human A549 cells after 48 hrs by MTT assay; assay type: functional, cell-based; conditions: A549, 48 h; method in brief: as §1
[4] = target: T1, DNA topoisomerase 2-alpha (Homo sapiens, UniProt P11388); test: Inhibition of purified human topoisomerase 2-mediated relaxation of supercoiled pBR322 DNA at 50 uM incubated for 30 mins by agarose gel electrophoresis
T1 sequence (P11388 whole entry): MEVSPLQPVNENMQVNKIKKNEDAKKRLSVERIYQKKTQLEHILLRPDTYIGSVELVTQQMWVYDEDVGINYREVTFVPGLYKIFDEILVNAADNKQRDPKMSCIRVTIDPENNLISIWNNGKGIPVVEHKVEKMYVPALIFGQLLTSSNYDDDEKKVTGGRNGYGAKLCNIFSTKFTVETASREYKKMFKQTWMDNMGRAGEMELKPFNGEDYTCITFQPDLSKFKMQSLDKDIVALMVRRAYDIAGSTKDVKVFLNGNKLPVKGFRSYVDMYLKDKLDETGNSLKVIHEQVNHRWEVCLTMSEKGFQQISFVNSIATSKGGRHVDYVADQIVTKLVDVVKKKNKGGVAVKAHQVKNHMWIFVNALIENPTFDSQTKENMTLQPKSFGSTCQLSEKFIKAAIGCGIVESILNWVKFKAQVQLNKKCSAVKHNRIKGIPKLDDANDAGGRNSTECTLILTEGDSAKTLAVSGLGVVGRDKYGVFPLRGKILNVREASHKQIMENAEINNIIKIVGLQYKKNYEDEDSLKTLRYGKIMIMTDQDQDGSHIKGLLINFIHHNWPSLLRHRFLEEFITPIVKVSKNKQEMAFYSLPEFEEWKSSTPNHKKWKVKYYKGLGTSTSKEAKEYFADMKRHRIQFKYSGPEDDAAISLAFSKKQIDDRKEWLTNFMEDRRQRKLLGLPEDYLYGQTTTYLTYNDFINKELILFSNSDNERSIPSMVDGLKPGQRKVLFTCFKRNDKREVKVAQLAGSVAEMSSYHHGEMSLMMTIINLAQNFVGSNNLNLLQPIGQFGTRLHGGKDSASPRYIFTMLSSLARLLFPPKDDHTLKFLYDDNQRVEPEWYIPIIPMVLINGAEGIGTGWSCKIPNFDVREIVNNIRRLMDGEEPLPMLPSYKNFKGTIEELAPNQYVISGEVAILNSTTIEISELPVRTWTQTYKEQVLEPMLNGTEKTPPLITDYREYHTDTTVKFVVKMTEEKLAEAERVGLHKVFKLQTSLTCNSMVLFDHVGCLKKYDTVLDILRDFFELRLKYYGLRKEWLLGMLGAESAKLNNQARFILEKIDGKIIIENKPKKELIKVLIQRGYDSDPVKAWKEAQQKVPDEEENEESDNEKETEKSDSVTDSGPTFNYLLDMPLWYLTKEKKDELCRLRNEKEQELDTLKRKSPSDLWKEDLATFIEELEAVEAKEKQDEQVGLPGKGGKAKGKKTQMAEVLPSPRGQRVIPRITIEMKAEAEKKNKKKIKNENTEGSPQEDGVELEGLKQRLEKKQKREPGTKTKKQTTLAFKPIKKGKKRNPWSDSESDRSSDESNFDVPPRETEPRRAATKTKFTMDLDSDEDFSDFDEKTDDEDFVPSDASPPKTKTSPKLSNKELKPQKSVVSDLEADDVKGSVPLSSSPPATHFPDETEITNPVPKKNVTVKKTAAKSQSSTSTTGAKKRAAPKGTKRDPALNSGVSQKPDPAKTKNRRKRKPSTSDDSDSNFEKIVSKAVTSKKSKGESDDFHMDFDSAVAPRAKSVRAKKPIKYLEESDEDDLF
Method in brief: (§2)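 Reactions contained 0.2 μg supercoiled pBR322 in 50 mM Tris-HCl pH 8.0, 150 mM NaCl, 10 mM MgCl2, 0.5 mM DTT, 30 μg/ml BSA, normally 2 mM ATP (1, 2 or 4 mM in ATP-competition runs). Started with 1 U human Topo II, 30 min at 37 °C, stopped with sarcosyl buffer, run on 1% agarose 1.5 h at 75 V, gel-stained and imaged under UV.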

[5] = tested on: HeLa; test: Antiproliferative activity against human HeLa cells after 48 hrs by MTT assay; assay type: functional, cell-based; method in brief: as §1
[6] = Antiproliferative activity against human MDA-MB-201 cells after 48 hrs by MTT assay; assay type: functional, cell-based; method in brief: as §1
[7] = Antiproliferative activity against human HL60 cells after 48 hrs by MTT assay; assay type: functional, cell-based; conditions: HL-60, 48 h; method in brief: as §1
[8] = tested on: K562; test: Antiproliferative activity against human K562 cells after 48 hrs by MTT assay; assay type: functional, cell-based; conditions: K562, 48 h; method in brief: as §1
[9] = tested on: HL-60; test: Resistance index, ratio of IC50 for human HL60/MX2 cells to IC50 for HL60 cells; assay type: functional
Method in brief: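 Resistance index calculated as MTT-derived IC50 (48 h exposure, 0-50 μM, A570 readout) in HL-60/MX2 divided by IC50 in parental HL-60.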

[10] = tested on: HEK293; test: Cytotoxicity against HEK293 cells after 48 hrs by MTT assay; assay type: cell-based; conditions: Homo sapiens, HEK293, 48 h
[11] = target: T2, DNA topoisomerase 1 (Homo sapiens) (UniProt P11387); test: Inhibition of recombinant human topoisomerase 1-mediated relaxation of supercoiled pBR322 DNA at 50 uM incubated for 30 mins by agarose gel electrophoresis
T2 sequence (whole entry): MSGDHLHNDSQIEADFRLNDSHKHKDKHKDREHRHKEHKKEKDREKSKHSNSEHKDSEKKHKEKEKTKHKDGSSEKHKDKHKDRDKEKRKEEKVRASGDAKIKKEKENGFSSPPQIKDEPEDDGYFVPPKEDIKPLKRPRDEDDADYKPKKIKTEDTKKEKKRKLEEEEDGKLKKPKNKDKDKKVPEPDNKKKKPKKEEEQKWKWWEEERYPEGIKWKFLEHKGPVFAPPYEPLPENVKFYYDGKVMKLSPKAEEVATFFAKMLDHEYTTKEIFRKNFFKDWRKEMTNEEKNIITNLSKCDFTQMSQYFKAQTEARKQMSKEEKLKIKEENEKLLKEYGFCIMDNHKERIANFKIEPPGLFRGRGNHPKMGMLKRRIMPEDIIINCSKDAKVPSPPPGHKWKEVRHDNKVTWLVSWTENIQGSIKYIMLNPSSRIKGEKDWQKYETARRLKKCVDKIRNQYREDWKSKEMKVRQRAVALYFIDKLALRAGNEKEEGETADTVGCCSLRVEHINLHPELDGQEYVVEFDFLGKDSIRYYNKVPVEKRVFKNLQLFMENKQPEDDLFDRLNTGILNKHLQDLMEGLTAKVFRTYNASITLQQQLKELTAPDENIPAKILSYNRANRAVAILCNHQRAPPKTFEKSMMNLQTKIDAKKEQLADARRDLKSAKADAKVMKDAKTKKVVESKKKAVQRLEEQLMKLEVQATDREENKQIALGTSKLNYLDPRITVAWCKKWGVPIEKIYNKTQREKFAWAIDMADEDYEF
Method in brief: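 Supercoiled pBR322 relaxed by Topo I with compound, incubated 30 min at 37 °C, stopped with 1% SDS dye, run on 1% agarose 1 h at 90 V in TAE, stained and imaged under UV; camptothecin as reference.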

[12] = target: T1, DNA topoisomerase 2-alpha; test: Inhibition of purified human topoisomerase 2-mediated relaxation of supercoiled pBR322 DNA at 20 uM incubated for 30 mins by agarose gel electrophoresis; method in brief: as §2
[13] = tested on: Escherichia coli; test: Binding affinity to Escherichia coli pBR322 DNA assessed as intercalation of pBR322 DNA at 0.1 to 100 uM by fluorescence based ethidium bromide displacement assay
Method in brief: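 Increasing concentrations added to 20 nM pBR322 plasmid with 2.5 μM ethidium bromide in 10 mM HEPES pH 7.9, 100 mM KCl, 5 mM MgCl2, 0.1 mM EDTA. Fluorescence emission spectra recorded (excitation 510 nm, emission max 595 nm) at each concentration; mAMSA used as intercalating reference.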

Row | Structure (SMILES) | IC50 [1] | IC50 [2] | IC50 [3] | inhibition [4] | IC50 [5] | IC50 [6] | IC50 [7] | IC50 [8] | Ratio IC50 [9] | IC50 [10] | inhibition [11] | inhibition [12] | inhibition [13]
1 | CN1CCN(CCCn2c(N)c(-c3nc4ccccc4[nH]3)c3nc(C#N)c(C#N)nc32)CC1 | 2.62 µM | 3.32 µM | 5.75 µM | inactive | 15.6 µM | 4.52 µM | 0.75 µM | 1.26 µM | 4.4 | 6.26 µM | inactive |  | 
2 | CN(C)CCCCn1c(N)c(-c2nc3ccccc3s2)c2nc(C#N)c(C#N)nc21 | 10.1 µM | 2.14 µM | 35.8 µM |  | 18.7 µM | 2.74 µM | 0.83 µM | 1.33 µM | 2.6 | 5.31 µM |  | Active | 
3 | CN(C)CCCn1c(N)c(-c2nc3ccccc3n2C)c2nc(C#N)c(C#N)nc21 | 0.94 µM | 11.3 µM | 11.7 µM |  | 4.32 µM | 3.67 µM | 2.12 µM | 3.56 µM | 5.3 | 8.41 µM |  | Active | 
4 | COc1cc(NS(C)(=O)=O)ccc1Nc1c2ccccc2nc2ccccc12 |  |  |  |  |  |  |  |  |  |  |  |  | Active
5 | CCN(CC)CCCCn1c(-c2c(N)n(C)c3nc(C#N)c(C#N)nc23)nc2ccccc21 | 0.6 µM | 3.92 µM | 13.1 µM |  | 11.8 µM | 6.95 µM | 2.86 µM | 3.18 µM | 1.3 | 8.82 µM |  | Active | 
6 | CN(C)CCCCn1c(N)c(-c2nc3ccccc3n2C)c2nc(C#N)c(C#N)nc21 | 0.32 µM | 2.58 µM | 6.15 µM |  | 0.46 µM | 1.79 µM | 0.74 µM | 1.45 µM | 3.5 | 3.87 µM |  | Active | 
7 | CN(C)CCCn1c(N)c(-c2nc3ccccc3o2)c2nc(C#N)c(C#N)nc21 | 1.94 µM | 1.31 µM | 7.17 µM |  | 11.2 µM | 5.64 µM | 0.39 µM | 5.9 µM | 3.3 | 5.88 µM |  | Active | 
8 | CN(C)CCn1c(N)c(-c2nc3ccccc3[nH]2)c2nc(C#N)c(C#N)nc21 | 8.32 µM | 3.78 µM | > 50 µM | inactive | 8.88 µM | 43.5 µM | 2.22 µM | 6.34 µM | 1.7 | 9.73 µM | inactive |  | 
9 | CN(C)CCCCn1c(N)c(-c2nc3ccccc3o2)c2nc(C#N)c(C#N)nc21 | 9.2 µM | 0.96 µM | 5.47 µM |  | 1.95 µM | 6.13 µM | 0.64 µM | 1.38 µM | 1.5 | 6.24 µM |  | Active | 
10 | CCN(CC)CCCCn1c(N)c(-c2nc3ccccc3n2C)c2nc(C#N)c(C#N)nc21 | 0.92 µM | 1.73 µM | 1.72 µM |  | 1.61 µM | 2.89 µM | 0.7 µM | 1.01 µM | 2.5 | 3.16 µM |  | Active | 
11 | CCN(CC)CCCn1c(N)c(-c2nc3ccccc3n2C)c2nc(C#N)c(C#N)nc21 | 2.22 µM | 4.47 µM | 10.7 µM |  | 12.4 µM | 6.75 µM | 2.81 µM | 3.27 µM | 1.6 | 7.24 µM |  | Active | 
12 | CCN(CC)CCCn1c(N)c(-c2nc3ccccc3[nH]2)c2nc(C#N)c(C#N)nc21 | 1.87 µM | 1.82 µM | 25.3 µM |  | 3.15 µM | 28.9 µM | 0.73 µM | 1.8 µM | 2.5 | 7.87 µM | inactive | Active | 
13 | CCN(CC)CCCCn1c(N)c(-c2nc3ccccc3o2)c2nc(C#N)c(C#N)nc21 | 2.61 µM | 1.72 µM | 9.39 µM |  | 6.42 µM | 2.71 µM | 0.45 µM | 1.98 µM | 3.8 | 3.96 µM |  | Active | 
14 | CN(C)CCCn1c(N)c(-c2nc3ccccc3s2)c2nc(C#N)c(C#N)nc21 | 2.99 µM | 1.31 µM | 8.87 µM |  | 0.72 µM | 2.93 µM | 0.51 µM | 1.8 µM | 2.5 | 4.29 µM |  | Active | 
15 | CCN(CC)CCn1c(N)c(-c2nc3ccccc3[nH]2)c2nc(C#N)c(C#N)nc21 | 8.95 µM | 7.15 µM | > 50 µM | inactive | 11.6 µM | 25.4 µM | 1.88 µM | 2.49 µM | 3.8 | 12.2 µM | inactive |  | 
16 | CN(C)CCn1c(N)c(-c2nc3ccccc3s2)c2nc(C#N)c(C#N)nc21 | 1.96 µM | > 50 µM | > 50 µM | inactive | > 50 µM | > 50 µM | 1.67 µM | 8 µM |  | 11.8 µM | inactive |  | 
17 | N#Cc1nc2c(-c3nc4ccccc4[nH]3)c(N)n(CCCN3CCCCC3)c2nc1C#N | 3.38 µM | 1.01 µM | 6.11 µM | inactive | 6.68 µM | 6.23 µM | 1.68 µM | 3.46 µM | 0.6 | 6.72 µM | inactive |  | 
18 | CN(C)CCCn1c(N)c(-c2nc3ccccc3[nH]2)c2nc(C#N)c(C#N)nc21 | 1.23 µM | 2.39 µM | 10.4 µM |  | 25.9 µM | 1.82 µM | 0.87 µM | 1.73 µM | 2.7 | 8.36 µM | inactive | Active | 
19 | CN1CCN(CCn2c(N)c(-c3nc4ccccc4[nH]3)c3nc(C#N)c(C#N)nc32)CC1 | > 50 µM | 6.49 µM | 40.5 µM |  | > 50 µM | 9.11 µM | 4.3 µM | 6.55 µM | 1.5 | 10.9 µM | inactive |  | 
20 | N#Cc1nc2c(-c3nc4ccccc4[nH]3)c(N)n(CCO)c2nc1C#N | 5.52 µM | > 50 µM | > 50 µM | inactive | > 50 µM | > 50 µM | > 50 µM | > 50 µM |  | > 50 µM | inactive |  | 
21 | CN(C)CCCCn1c(-c2c(N)n(C)c3nc(C#N)c(C#N)nc23)nc2ccccc21 | 1.07 µM | 2.81 µM | 11.2 µM |  | 10.1 µM | 6.48 µM | 2.27 µM | 11.3 µM | 1.2 | 7.13 µM |  | Active | 
